Test [1] concerns the target T1, Lysine-specific demethylase 4C (Homo sapiens, UniProt Q9H3R0).
T1 sequence (Q9H3R0 whole entry): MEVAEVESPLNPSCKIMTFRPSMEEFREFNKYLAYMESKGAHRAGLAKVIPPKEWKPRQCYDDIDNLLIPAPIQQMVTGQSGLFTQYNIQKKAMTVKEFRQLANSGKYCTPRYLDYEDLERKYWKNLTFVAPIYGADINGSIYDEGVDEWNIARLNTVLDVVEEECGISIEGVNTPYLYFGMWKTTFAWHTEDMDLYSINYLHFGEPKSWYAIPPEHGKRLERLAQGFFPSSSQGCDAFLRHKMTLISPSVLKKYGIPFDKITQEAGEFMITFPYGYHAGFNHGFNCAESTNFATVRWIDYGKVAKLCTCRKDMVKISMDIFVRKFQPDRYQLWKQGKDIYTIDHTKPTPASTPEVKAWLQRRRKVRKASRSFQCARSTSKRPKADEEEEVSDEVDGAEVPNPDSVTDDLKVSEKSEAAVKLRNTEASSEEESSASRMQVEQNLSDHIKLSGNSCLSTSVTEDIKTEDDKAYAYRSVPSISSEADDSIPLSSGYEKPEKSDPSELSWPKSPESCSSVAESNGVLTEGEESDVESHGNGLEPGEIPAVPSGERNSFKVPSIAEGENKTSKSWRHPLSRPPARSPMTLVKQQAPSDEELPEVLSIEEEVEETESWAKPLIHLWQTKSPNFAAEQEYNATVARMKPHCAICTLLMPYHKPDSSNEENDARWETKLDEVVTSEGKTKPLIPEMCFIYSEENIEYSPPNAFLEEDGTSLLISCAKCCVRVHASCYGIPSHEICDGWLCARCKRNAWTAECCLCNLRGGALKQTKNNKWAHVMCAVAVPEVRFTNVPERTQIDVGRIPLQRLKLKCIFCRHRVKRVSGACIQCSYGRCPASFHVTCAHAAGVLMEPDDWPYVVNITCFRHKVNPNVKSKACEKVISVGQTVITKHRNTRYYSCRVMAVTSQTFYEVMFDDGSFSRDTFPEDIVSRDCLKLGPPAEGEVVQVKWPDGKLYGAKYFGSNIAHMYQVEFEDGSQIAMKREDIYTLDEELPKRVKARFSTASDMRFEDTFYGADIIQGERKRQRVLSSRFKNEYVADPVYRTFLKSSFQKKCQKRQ
In words: Inhibition of KDM4C (unknown origin) using H3K9me3 peptide and 2-oxoglutarate as substrate after 1 hr by FDH-coupled assay.

The target of test [2] is Histone lysine demethylase PHF8 (Homo sapiens, UniProt Q9UPP1). In words: Inhibition of KDM7B (unknown origin) using H3K4me3K9me2 and 2-oxoglutarate as substrate after 1 hr by matrix-assisted laser desorption ionization time of flight mass spectrometry. In a few lines:
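Enzyme (0.5 mg/mL) was reacted with 5 μM H3K4me3K9me2 peptide, 0.5 mM 2-oxoglutarate, 20 μM Fe(II), 20 μM ZnCl2, 0.5 mM ascorbate, 150 mM KCl, glutathione and DTT in 10 mM Tris-HCl pH 8.0 for 1 h at 37 °C. Inhibition was calculated from the remaining H3K9me2, and IC50 was taken as the concentration halving H3K9me2 removal. Values are means of two experiments.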

A short description of test [3]: Growth inhibition of human KYSE-150 cells after 48 hrs by MTT assay. It counts as functional. The following applies: KYSE-150, 48 h. The gist of the method: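 Cells were seeded at 5000/well in RPMI 1640 with 10% FBS and allowed to attach overnight, then exposed for 48 h at 37 °C in 5% CO2. MTT was added for 3 h, and the dye was solubilized in HCl–2-propanol and read at 560 nm (reference 750 nm).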

Test [4] is described as follows: Cell cycle arrest in human KYSE-150 cells assessed as reduction in G2/M phase after 24 hrs by FACS analysis. It counts as functional, cell-based. The gist of the method: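 HeLa or KYSE150 cells (5×10^5) were exposed for 24 h to 10 or 100 μM in RPMI 1640 with 10% FBS, then trypsinized. Cells were fixed in ice-cold 70% ethanol, PBS-washed and stained with propidium iodide (10 μg/mL) plus RNase A (0.2 mg/mL) for 30 min at 25 °C. Phase distribution was read by flow cytometry.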

Test [5] deals with T2, Lysine-specific demethylase 2A (Homo sapiens, UniProt Q9Y2K7).
T2 sequence (Q9Y2K7 whole entry): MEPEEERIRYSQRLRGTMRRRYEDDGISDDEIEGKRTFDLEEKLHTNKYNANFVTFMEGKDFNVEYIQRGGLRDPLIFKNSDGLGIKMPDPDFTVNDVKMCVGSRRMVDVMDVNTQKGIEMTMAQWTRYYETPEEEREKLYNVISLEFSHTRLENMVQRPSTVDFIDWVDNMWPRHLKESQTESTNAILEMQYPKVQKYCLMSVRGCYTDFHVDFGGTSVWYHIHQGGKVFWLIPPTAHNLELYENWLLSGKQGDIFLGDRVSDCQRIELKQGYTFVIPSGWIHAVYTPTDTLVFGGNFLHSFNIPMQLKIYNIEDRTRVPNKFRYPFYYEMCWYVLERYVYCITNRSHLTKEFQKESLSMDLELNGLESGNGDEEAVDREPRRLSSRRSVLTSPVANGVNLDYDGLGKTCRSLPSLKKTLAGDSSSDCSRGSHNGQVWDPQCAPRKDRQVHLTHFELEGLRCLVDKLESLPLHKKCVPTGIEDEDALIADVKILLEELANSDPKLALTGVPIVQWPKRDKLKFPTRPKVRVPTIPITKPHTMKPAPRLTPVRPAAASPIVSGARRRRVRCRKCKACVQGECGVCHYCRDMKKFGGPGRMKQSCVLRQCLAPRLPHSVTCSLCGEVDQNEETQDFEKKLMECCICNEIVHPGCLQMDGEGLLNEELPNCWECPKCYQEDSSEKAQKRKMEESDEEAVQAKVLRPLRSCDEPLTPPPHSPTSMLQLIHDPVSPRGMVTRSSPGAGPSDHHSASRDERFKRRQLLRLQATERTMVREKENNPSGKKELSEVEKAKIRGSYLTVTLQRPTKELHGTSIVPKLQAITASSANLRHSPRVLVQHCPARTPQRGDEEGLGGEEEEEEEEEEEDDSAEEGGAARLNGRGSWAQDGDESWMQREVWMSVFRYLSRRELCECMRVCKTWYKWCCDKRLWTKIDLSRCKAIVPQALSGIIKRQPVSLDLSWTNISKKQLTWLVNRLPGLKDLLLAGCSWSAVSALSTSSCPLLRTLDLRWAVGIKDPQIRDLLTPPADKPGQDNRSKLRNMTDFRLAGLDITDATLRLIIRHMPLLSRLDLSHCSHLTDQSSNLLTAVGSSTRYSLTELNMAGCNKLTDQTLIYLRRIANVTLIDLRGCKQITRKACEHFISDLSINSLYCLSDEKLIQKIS
In words: Inhibition of KDM2A (unknown origin).

Where only a bound is given, the exact number is not on record here.

Chain of Histone lysine demethylase PHF8 (Q9UPP1 whole entry): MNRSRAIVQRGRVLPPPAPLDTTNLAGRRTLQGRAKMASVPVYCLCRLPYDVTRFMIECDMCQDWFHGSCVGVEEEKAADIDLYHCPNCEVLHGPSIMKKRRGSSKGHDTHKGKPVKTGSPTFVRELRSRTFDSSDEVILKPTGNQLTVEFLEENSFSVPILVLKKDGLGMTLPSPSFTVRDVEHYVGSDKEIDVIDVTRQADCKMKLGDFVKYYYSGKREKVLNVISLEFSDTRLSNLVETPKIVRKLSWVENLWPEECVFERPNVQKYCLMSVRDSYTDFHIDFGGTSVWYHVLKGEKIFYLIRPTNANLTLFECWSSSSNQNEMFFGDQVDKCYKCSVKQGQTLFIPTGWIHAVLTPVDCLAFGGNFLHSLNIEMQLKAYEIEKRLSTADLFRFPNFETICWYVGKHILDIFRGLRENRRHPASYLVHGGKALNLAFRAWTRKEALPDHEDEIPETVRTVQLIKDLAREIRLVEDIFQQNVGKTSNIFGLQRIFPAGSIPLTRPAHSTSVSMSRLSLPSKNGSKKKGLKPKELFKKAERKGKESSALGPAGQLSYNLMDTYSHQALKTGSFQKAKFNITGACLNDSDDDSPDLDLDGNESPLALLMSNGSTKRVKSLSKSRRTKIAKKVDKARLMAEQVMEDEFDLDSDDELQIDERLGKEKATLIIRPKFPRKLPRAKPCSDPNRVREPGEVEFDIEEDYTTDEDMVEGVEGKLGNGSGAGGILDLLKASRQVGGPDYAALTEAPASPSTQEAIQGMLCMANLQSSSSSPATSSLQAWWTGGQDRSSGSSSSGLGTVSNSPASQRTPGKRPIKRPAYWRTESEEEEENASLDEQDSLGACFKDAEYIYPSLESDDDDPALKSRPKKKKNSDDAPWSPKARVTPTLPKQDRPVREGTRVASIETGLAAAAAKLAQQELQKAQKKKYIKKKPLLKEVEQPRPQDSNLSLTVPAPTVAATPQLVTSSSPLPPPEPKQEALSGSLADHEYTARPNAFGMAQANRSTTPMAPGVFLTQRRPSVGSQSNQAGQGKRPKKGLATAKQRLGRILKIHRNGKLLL

For the compound `O=C(O)CCN(O)C(=O)CCCCCCCCC1CC1`, the results for the IC50 in test [1], in test [2] and in test [5] were 83 µM, 1.2 µM and 6.8 µM, respectively. Also, it took 16 µM to inhibit growth in test [3] by half (GI50). For the same compound, in test [4], the Activity result was “Dose-dependent effect”.
Regarding `CN(C)CCCCCCCCC(=O)N(O)CCC(=O)O`, the half-inhibitory concentration (IC50) stood at 2.2 µM in test [1], 19 µM in test [2] and 0.2 µM in test [5]. Also, the 50% growth inhibitory concentration (GI50) in test [3] is > 470 µM.
